Series [1] addresses T1, Tyrosine-protein phosphatase non-receptor type 1 (Homo sapiens, UniProt P18031).
T1 sequence (P18031 whole entry): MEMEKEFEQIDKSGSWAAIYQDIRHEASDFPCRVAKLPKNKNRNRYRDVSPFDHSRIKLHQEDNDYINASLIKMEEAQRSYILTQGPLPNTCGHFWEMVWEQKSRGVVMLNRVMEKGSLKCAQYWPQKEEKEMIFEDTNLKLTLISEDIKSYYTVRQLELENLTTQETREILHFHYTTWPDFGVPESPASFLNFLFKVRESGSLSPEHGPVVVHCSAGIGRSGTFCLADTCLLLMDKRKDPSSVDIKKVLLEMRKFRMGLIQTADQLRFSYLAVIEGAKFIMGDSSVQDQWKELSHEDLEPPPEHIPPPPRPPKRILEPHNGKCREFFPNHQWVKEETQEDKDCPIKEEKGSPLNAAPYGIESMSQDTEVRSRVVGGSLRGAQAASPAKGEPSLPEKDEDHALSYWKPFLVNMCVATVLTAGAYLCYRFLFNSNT
The series is described as follows: Inhibition of PTP1B by pNPP assay.

Series [2] is described as follows: Permeability across Caco-2 cell membrane. The format is ADME, cell-based. The note with it: human, read-out: permeability. For orientation: Passage across Caco-2 layers is used to estimate intestinal permeability.
Series [3] addresses T2, Tyrosine-protein phosphatase non-receptor type 1 (Homo sapiens) (UniProt P18031).
T2 sequence (whole entry): T1 sequence (P18031 whole entry)
The series is described as follows: Increase in phosphorylation level of human insulin receptor transfected in HEK293 cells at 80 uM. The format is functional, cell-based. In short, it runs like this: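 HEK293-MSR cells cotransfected with full-length human PTP1B and insulin receptor plasmids, attached 24 h, then treated 16 h in serum-free DMEM (0.4% DMSO final). Lysed on ice; IR phosphorylated at Y1162/Y1163 measured by ELISA and normalized to total protein (BCA). Expressed as fold shift; averages of triplicates from the same day.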

Our source for the IC50, Papp and Activity values is ChEMBL document CHEMBL1138056, “Potent benzimidazole sulfonamide protein tyrosine phosphatase 1B inhibitors containing the heterocyclic (S)-isothiazolidinone phosphotyrosine mimetic” (J Med Chem, 2006).

Some results are limits rather than exact numbers.

Usually IC50 stands for the concentration that inhibits the measured activity by half. Read a high IC50 as a need for much substance. `O=C1CC(c2ccc(CC(NS(=O)(=O)c3ccc(Br)cc3)c3nc4ccccc4[nH]3)cc2)S(=O)(=O)N1` (configuration not stated) came in with an IC50 in series [1] of 110 nM.
Take `CC(C)(C)c1cccc2[nH]c(C(Cc3ccc(C4CC(=O)NS4(=O)=O)cc3)NS(=O)(=O)c3ccc(-c4ccccc4)cc3)nc12` (configuration not stated): the IC50 in series [1] stood at 460 nM.
With `O=C1CC(c2ccc(C[C@H](NS(=O)(=O)c3ccccc3)c3nc4ccccc4[nH]3)cc2Br)S(=O)(=O)[N-]1.[Na+]` (some centres not stated), in series [2], the Papp was < 0.1 ×10⁻⁶ cm/s. The IC50 in series [1] was 340 nM. This compound came in with an Activity in series [3] of 0.7.
On to `COC(=O)c1ccc2[nH]c(C(Cc3ccc(C4CC(=O)NS4(=O)=O)cc3)NS(=O)(=O)c3ccc(-c4ccccc4)cc3)nc2c1` (configuration not stated), for which the half-maximal inhibitory concentration (IC50) in series [1] is 150 nM.
In series [1], `O=C1CC(c2ccc(CC(NS(=O)(=O)c3ccccc3C(F)(F)F)c3nc4ccccc4[nH]3)cc2)S(=O)(=O)N1` (configuration not stated) showed an IC50 of 130 nM.
The compound `O=C1CC(c2ccc(CC(NS(=O)(=O)c3cc(Cl)ccc3Cl)c3nc4ccccc4[nH]3)cc2)S(=O)(=O)N1` (configuration not stated) had an IC50 in series [1] of 160 nM.
Still for that read-out and setting: the figure for `O=C1CC(c2ccc(CC(NS(=O)(=O)c3cccc(Br)c3)c3nc4ccccc4[nH]3)cc2)S(=O)(=O)N1` (configuration not stated) is 77 nM; for `O=C1CC(c2ccc(CC(NS(=O)(=O)c3cccc(Cl)c3Cl)c3nc4ccccc4[nH]3)cc2)S(=O)(=O)N1` (configuration not stated) it is 240 nM.
The same measure, in the same setting: as for `N#Cc1ccc(S(=O)(=O)NC(Cc2ccc(C3CC(=O)NS3(=O)=O)cc2)c2nc3ccccc3[nH]2)cc1` (configuration not stated), the figure is 63 nM; as for `CC(=O)N[C@@H](Cc1ccccc1)C(=O)N[C@@H](Cc1ccc([C@@H]2CC(=O)NS2(=O)=O)cc1)C(N)=O`, 240 nM; as for `COc1ccc2[nH]c(C(Cc3ccc(C4CC(=O)NS4(=O)=O)cc3)NS(=O)(=O)c3ccc(-c4ccccc4)cc3)nc2c1` (configuration not stated), 130 nM.
Same read-out and setting: the figure for `O=C1CC(c2ccc(CC(NS(=O)(=O)c3ccc(-c4ccccc4)cc3)c3nc4cc(F)ccc4[nH]3)cc2)S(=O)(=O)N1` (configuration not stated) is 120 nM; for `Cc1ccccc1S(=O)(=O)NC(Cc1ccc(C2CC(=O)NS2(=O)=O)cc1)c1nc2ccccc2[nH]1` (configuration not stated) it is 300 nM; for `O=C1CC(c2ccc(CC(NS(=O)(=O)c3cc(F)cc(F)c3)c3nc4ccccc4[nH]3)cc2)S(=O)(=O)N1` (configuration not stated) it is 72 nM.
With `Cc1cc(C[C@H](NS(=O)(=O)c2cccc(Cl)c2)c2nc3ccccc3[nH]2)ccc1[C@@H]1CC(=O)[N-]S1(=O)=O.[Na+]`, the Papp in series [2] turned out to be 0.2 ×10⁻⁶ cm/s. Besides, the midpoint of inhibition in series [1], the IC50, lay at 76 nM. This compound yielded an Activity in series [3] of 1.9.
For the compound `O=C1CC(c2ccc(CC(NS(=O)(=O)c3ccc(F)cc3F)c3nc4ccccc4[nH]3)cc2)S(=O)(=O)N1` (configuration not stated), the IC50 in series [1] is 110 nM.
Still for that read-out and setting: the figure for `O=C1CC(c2ccc(CC(NS(=O)(=O)c3c(F)cccc3F)c3nc4ccccc4[nH]3)cc2)S(=O)(=O)N1` (configuration not stated) is 160 nM.
As to `O=C1CC(c2ccc(CC(NS(=O)(=O)c3ccccc3F)c3nc4ccccc4[nH]3)cc2)S(=O)(=O)N1` (configuration not stated), half-maximal inhibition in series [1] (IC50) was put at 120 nM.
Take `Cc1cc(C[C@H](NS(=O)(=O)c2ccc(Br)c(C(F)(F)F)c2)c2nc3ccccc3[nH]2)ccc1[C@@H]1CC(=O)[N-]S1(=O)=O.[Na+]`: the Papp in series [2] is < 0.1 ×10⁻⁶ cm/s. In series [1], the IC50 was 16 nM. Further, in series [3], the Activity worked out at 2.
In the same order, the values of `O=C1CC(c2ccc(C[C@H](NS(=O)(=O)c3ccccc3)c3nc4ccccc4[nH]3)cc2F)S(=O)(=O)[N-]1.[Na+]` (some centres not stated) are 0.2 ×10⁻⁶ cm/s, 18 nM and 1.6.
In series [1], `O=C1CC(c2ccc(CC(NS(=O)(=O)c3ccc(F)cc3)c3nc4ccccc4[nH]3)cc2)S(=O)(=O)N1` (configuration not stated) yielded an IC50 of 80 nM.
On the same count and under the same terms, as for `O=C1CC(c2ccc(CC(NS(=O)(=O)c3cccc(F)c3)c3nc4ccccc4[nH]3)cc2)S(=O)(=O)N1` (configuration not stated), the figure is 43 nM; as for `O=C1CC(c2ccc(CC(NS(=O)(=O)c3ccc(Cl)cc3)c3nc4ccccc4[nH]3)cc2)S(=O)(=O)N1` (configuration not stated), 110 nM; as for `O=C1CC(c2ccc(CC(NS(=O)(=O)c3cc(F)ccc3F)c3nc4ccccc4[nH]3)cc2)S(=O)(=O)N1` (configuration not stated), 140 nM.
The same measure, in the same setting: as for `O=C1CC(c2ccc(CC(NS(=O)(=O)c3ccccc3Br)c3nc4ccccc4[nH]3)cc2)S(=O)(=O)N1` (configuration not stated), the figure is 170 nM; as for `O=C1CC(c2ccc(CC(NS(=O)(=O)c3ccc(Cl)cc3Cl)c3nc4ccccc4[nH]3)cc2)S(=O)(=O)N1` (configuration not stated), 280 nM; as for `O=C1CC(c2ccc(CC(NS(=O)(=O)c3ccc(-c4ccccc4)cc3)c3nc4ccccc4[nH]3)cc2)S(=O)(=O)N1` (configuration not stated), 80 nM.
The compound `O=C(CCc1ccccc1)N[C@@H](Cc1ccc([C@@H]2CC(=O)NS2(=O)=O)cc1)c1nc2ccccc2[nH]1` returned an IC50 in series [1] of 600 nM.
Same read-out and setting: as for `N#Cc1ccccc1S(=O)(=O)NC(Cc1ccc(C2CC(=O)NS2(=O)=O)cc1)c1nc2ccccc2[nH]1` (configuration not stated), the figure is 45 nM; as for `O=C1CC(c2ccc(CC(NS(=O)(=O)c3ccc(F)c(F)c3)c3nc4ccccc4[nH]3)cc2)S(=O)(=O)N1` (configuration not stated), 110 nM; as for `O=C1CC(c2ccc(CC(NS(=O)(=O)c3cccc(C(F)(F)F)c3)c3nc4ccccc4[nH]3)cc2)S(=O)(=O)N1` (configuration not stated), 67 nM.
Compound `COc1cccc(S(=O)(=O)NC(Cc2ccc(C3CC(=O)NS3(=O)=O)cc2)c2nc3ccccc3[nH]2)c1` (configuration not stated) had a concentration for half-maximal inhibition (IC50) in series [1] of 48 nM.
As to `O=C1CC(c2ccc(CC(NS(=O)(=O)c3ccccc3Cl)c3nc4ccccc4[nH]3)cc2)S(=O)(=O)N1` (configuration not stated), the 50% inhibitory concentration (IC50) in series [1] stood at 160 nM.
Still for that read-out and setting: as for `Cc1ccc(S(=O)(=O)NC(Cc2ccc(C3CC(=O)NS3(=O)=O)cc2)c2nc3ccccc3[nH]2)cc1` (configuration not stated), the figure is 80 nM.
On the same count and under the same terms, the figure for `Cc1cccc(S(=O)(=O)NC(Cc2ccc(C3CC(=O)NS3(=O)=O)cc2)c2nc3ccccc3[nH]2)c1` (configuration not stated) is 85 nM.
With `Cc1cc(C[C@H](NS(=O)(=O)c2ccccc2C#N)c2nc3ccccc3[nH]2)ccc1[C@@H]1CC(=O)[N-]S1(=O)=O.[Na+]`, in series [2], the Papp is < 0.1 ×10⁻⁶ cm/s. In series [1], this compound registered an IC50 of 18 nM. The same compound showed an Activity in series [3] of 1.4.
Regarding `Cc1ccc2[nH]c(C(Cc3ccc(C4CC(=O)NS4(=O)=O)cc3)NS(=O)(=O)c3ccc(-c4ccccc4)cc3)nc2c1` (configuration not stated), the IC50 in series [1] turned out to be 140 nM.
On to `Cc1cc(C[C@H](NS(=O)(=O)c2ccccc2)c2nc3ccccc3[nH]2)ccc1[C@@H]1CC(=O)[N-]S1(=O)=O.[Na+]`, for which the Papp in series [2] stood at 0.4 ×10⁻⁶ cm/s. Also, in series [3], the Activity came to 2.8.
As to `O=C1C[C@@H](c2ccc(C[C@H](NS(=O)(=O)c3ccccc3)c3nc4ccccc4[nH]3)cc2)S(=O)(=O)[N-]1.[Na+]`, the Papp in series [2] came to 0.4 ×10⁻⁶ cm/s. The same compound yielded an IC50 in series [1] of 32 nM. In series [3], this compound came in with an Activity of 1.
In the case of `CC(=O)N[C@@H](Cc1ccc([C@@H]2CC(=O)NS2(=O)=O)cc1)c1nc2ccccc2[nH]1`, the IC50 in series [1] is 940 nM.
`O=C1CC(c2ccc(CC(NS(=O)(=O)c3ccc(-c4ccccc4)cc3)c3nc4cc(Cl)ccc4[nH]3)cc2)S(=O)(=O)N1` (configuration not stated) displayed a concentration for half-maximal inhibition (IC50) in series [1] of 140 nM.
Still for that read-out and setting: the figure for `O=C1CC(c2ccc(CC(NS(=O)(=O)c3cccc(Cl)c3)c3nc4ccccc4[nH]3)cc2)S(=O)(=O)N1` (configuration not stated) is 60 nM.
Turning to `O=C1CC(c2ccc(C[C@H](NS(=O)(=O)c3cccc(C(F)(F)F)c3)c3nc4cc(Cl)ccc4[nH]3)cc2F)S(=O)(=O)[N-]1.[Na+]` (some centres not stated), the Papp in series [2] stood at 0.3 ×10⁻⁶ cm/s. Half-maximal inhibition in series [1] (IC50) was put at 10 nM. This compound returned an Activity in series [3] of 2.3.
For the compound `O=C1CC(c2ccc(CC(NS(=O)(=O)c3ccc(Cl)c(Cl)c3)c3nc4ccccc4[nH]3)cc2)S(=O)(=O)N1` (configuration not stated), 79 nM corresponded to half-maximal inhibition in series [1] (IC50).
For `O=C1CC(c2ccc(CC(NS(=O)(=O)c3ccc(-c4ccccc4)cc3)c3nc4cc(C(F)(F)F)ccc4[nH]3)cc2)S(=O)(=O)N1` (configuration not stated), half-maximal inhibition in series [1] (IC50) was put at 160 nM.
With `O=C1C[C@@H](c2ccc(C[C@H](NS(=O)(=O)c3ccccc3)c3nc4ccccc4[nH]3)cc2Cl)S(=O)(=O)[N-]1.[Na+]`, the Papp in series [2] was < 0.1 ×10⁻⁶ cm/s. The same compound came in with an IC50 in series [1] of 50 nM. For the same compound, in series [3], the Activity was 1.
As to `CS(=O)(=O)N[C@@H](Cc1ccc([C@@H]2CC(=O)NS2(=O)=O)cc1)c1nc2ccccc2[nH]1`, half-maximal inhibition in series [1] (IC50) required 590 nM.
Still for that read-out and setting: as for `O=C1CC(c2ccc(CC(NS(=O)(=O)c3cc(Cl)cc(Cl)c3)c3nc4ccccc4[nH]3)cc2)S(=O)(=O)N1` (configuration not stated), the figure is 51 nM.
The same measure, in the same setting: the figure for `O=C1CC(c2ccc(CC(NS(=O)(=O)c3ccc(C(F)(F)F)cc3)c3nc4ccccc4[nH]3)cc2)S(=O)(=O)N1` (configuration not stated) is 51 nM; for `O=C1CC(c2ccc(CC(NS(=O)(=O)c3c(Cl)cccc3Cl)c3nc4ccccc4[nH]3)cc2)S(=O)(=O)N1` (configuration not stated) it is 460 nM.
As for `Cc1cc(C[C@H](NS(=O)(=O)c2ccccc2)c2nc3ccccc3[nH]2)ccc1[C@H]1CC(=O)NS1(=O)=O`, the Activity in series [3] was found to be 1.
Regarding `N#Cc1ccc2nc(C(Cc3ccc(C4CC(=O)NS4(=O)=O)cc3)NS(=O)(=O)c3ccc(-c4ccccc4)cc3)[nH]c2c1` (configuration not stated), in series [1], it took 53 nM to reach half-maximal inhibition (IC50).
The same measure, in the same setting: as for `Cc1cccc2[nH]c(C(Cc3ccc(C4CC(=O)NS4(=O)=O)cc3)NS(=O)(=O)c3ccc(-c4ccccc4)cc3)nc12` (configuration not stated), the figure is 190 nM.
On the same count and under the same terms, the figure for `COc1ccc(S(=O)(=O)NC(Cc2ccc(C3CC(=O)NS3(=O)=O)cc2)c2nc3ccccc3[nH]2)cc1` (configuration not stated) is 94 nM.
The same measure, in the same setting: as for `O=C1CC(c2ccc(CC(NS(=O)(=O)c3ccc(-c4ccccc4)cc3)c3nc4c(O)cccc4[nH]3)cc2)S(=O)(=O)N1` (configuration not stated), the figure is 240 nM.
